Calls of active or inactive are those of the source. The calls are words filed in the database; no cut-off is given here.
Experiments:
PC-12 [1] = test: cells; settings: Rattus norvegicus, PC-12, 1 h
P2Y purinoceptor 11 = target: T1, P2Y purinoceptor 11 (Homo sapiens, UniProt Q96G91); test: Agonist activity at GFP-tagged human P2Y11R transfected in human 1321N1 cells assessed as increase in intracellular Ca2+ level by fura 2/AM probe-based fluorescence assay; format: functional, cell-based
T1 sequence (Q96G91 whole entry): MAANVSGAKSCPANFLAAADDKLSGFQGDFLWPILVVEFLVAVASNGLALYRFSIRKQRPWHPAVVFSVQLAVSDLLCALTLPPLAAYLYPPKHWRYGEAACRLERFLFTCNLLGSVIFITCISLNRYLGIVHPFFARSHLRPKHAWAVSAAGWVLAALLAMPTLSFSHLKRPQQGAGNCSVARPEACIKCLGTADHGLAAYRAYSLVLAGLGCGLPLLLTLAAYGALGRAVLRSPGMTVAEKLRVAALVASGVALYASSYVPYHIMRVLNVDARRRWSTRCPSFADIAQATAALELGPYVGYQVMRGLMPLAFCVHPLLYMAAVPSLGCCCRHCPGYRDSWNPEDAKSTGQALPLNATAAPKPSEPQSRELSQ

[2] = Antioxidant activity assessed as ABTS radical scavenging activity after 7 mins; format: physicochemical
Procedure, shortened: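 ABTS radical cation made from 7 mM ABTS with 2.45 mM persulfate (final), kept in the dark at room temperature 12–16 h. It was then diluted in water pH 7.4 to A734 0.80 and mixed with compound or Trolox standard (final 0–60 µM). A734 was read at 7 min. Percent inhibition plotted against concentration; at least three runs, in triplicate.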

[3] = Metal chelating activity assessed as inhibition of Fe2+-ferrozine complex formation after 10 mins; format: physicochemical
Procedure, shortened: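 Competitive ferrozine assay. FeSO4 (final 10 µM) and ferrozine (final 20 µM) are mixed with nucleotide in DDW at final 25–200 µM and agitated 10 min at room temperature. Absorbance of the Fe(II)-ferrozine complex is read at 562 nm with and without compound, and inhibition of complex formation is calculated. Three experiments, mean ± S.D.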

P2Y purinoceptor 1 = P2Y purinoceptor 1 (Homo sapiens, UniProt P47900); test: Agonist activity at GFP-tagged human P2Y1R transfected in human 1321N1 cells assessed as increase in intracellular Ca2+ level by fura 2/AM probe-based fluorescence assay; format: functional, cell-based
Chain of P2Y purinoceptor 1 (P47900 whole entry): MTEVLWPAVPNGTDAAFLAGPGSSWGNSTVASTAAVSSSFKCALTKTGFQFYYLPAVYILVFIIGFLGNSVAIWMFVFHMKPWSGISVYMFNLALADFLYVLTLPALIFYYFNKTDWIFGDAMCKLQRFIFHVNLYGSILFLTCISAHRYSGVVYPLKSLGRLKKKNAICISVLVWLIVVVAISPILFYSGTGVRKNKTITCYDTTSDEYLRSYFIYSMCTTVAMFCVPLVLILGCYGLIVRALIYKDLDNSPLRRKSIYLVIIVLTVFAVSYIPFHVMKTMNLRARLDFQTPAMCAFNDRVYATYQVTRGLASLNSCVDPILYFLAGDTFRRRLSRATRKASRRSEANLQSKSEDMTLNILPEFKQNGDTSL

[4] = Antioxidant activity assessed as inhibition of Fe2+-induced DMPO-OH adduct formation from H2O2 preincubated for 30 secs followed by DMPO/H2O2 addition measured after 150 secs by ESR analysis; format: physicochemical
Procedure, shortened: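 Fenton/ESR spin trapping: 1 mM ammonium iron(II) sulfate was added to 5–500 µM compound, then Tris buffer pH 7.4 (final pH 7.2–7.4). After 30 s, 100 mM DMPO and 100 mM H2O2 were added (stock concentrations). The ESR spectrum was recorded 150 s after H2O2, at room temperature. DMPO-OH adduct expressed as % of control containing FeSO4, H2O2 and DMPO only.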

[5] = Half life of the compound in RPMI-1640 medium at 37 degC by HPLC analysis; format: ADME
Procedure, shortened: (§1)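 Nucleotides were incubated in human blood serum or RPMI-1640 at 37 °C for 0.5–24 h. Hydrolysis was followed by the change in HPLC peak integration of each analogue over time, and half-life was derived from this.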

[6] = Half life in human serum at 37 degC by HPLC analysis; format: ADME, cell-free
Procedure, shortened: as §1

PC-12 [7] = test system: PC-12
[8] = Metal chelating activity assessed as inhibition of Fe2+-ferrozine complex formation at 80 uM after 10 mins relative to control; format: physicochemical
Procedure, shortened: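 FeSO4 (final 10 µM) was mixed with ferrozine (final 20 µM) and nucleotide (final 25–200 µM) in water and agitated 10 min at room temperature. Fe(II)-ferrozine complex absorbance at 562 nm, measured with versus without compound. Mean of three experiments.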

[9] = Antioxidant activity in human NTERA2 cells assessed as inhibition of Fe2+-induced reactive oxygen species formation at 0.2 uM after 1 hr by DCFH-DA dye-based fluorometric analysis relative to control; format: functional; settings: NTERA2, 1 h
[10] = target: T2, eNPP1 (ectonucleotide pyrophosphatase/phosphodiesterase family member 1) (Homo sapiens, UniProt P22413); test: (§2) Drug metabolism assessed as human eNPP1-mediated compound hydrolysis at 4 mM after 2 hrs by reverse-phase HPLC analysis relative to ATP; format: ADME; settings: human eNPP1 enzyme, read-out: Drug metabolism
T2 sequence (P22413 whole entry): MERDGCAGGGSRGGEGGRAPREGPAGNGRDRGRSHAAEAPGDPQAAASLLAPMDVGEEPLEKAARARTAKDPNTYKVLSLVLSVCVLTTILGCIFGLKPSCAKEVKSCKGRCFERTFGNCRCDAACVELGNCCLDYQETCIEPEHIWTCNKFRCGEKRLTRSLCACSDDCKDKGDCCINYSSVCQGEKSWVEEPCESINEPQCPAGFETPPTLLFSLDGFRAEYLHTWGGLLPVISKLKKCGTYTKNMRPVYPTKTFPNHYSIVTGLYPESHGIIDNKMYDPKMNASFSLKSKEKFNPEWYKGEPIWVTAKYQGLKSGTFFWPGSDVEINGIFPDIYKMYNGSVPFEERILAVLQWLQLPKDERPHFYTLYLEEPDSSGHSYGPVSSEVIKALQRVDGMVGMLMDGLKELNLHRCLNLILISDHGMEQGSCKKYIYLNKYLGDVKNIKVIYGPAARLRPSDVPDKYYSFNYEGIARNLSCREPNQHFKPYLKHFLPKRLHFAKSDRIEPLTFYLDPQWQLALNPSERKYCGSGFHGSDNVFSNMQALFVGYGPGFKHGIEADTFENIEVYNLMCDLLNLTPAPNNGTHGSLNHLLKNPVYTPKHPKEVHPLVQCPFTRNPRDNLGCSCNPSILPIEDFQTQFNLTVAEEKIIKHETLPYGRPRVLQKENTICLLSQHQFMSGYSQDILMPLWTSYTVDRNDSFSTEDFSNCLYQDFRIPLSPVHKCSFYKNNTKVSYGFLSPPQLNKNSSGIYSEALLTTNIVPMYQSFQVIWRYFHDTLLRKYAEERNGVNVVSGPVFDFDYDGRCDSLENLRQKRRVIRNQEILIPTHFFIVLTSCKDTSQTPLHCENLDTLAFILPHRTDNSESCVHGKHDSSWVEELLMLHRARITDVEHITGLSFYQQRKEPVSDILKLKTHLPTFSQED
Procedure, shortened: (§3)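 Human eNPP1 extract (19 µg) was preincubated 3 min at 37 °C in 1 mM CaCl2, 200 mM NaCl, 10 mM KCl, 100 mM Tris pH 8.5, then reaction started with compound (4 mM stock). Stopped after 2 h with ice-cold 1 M perchloric acid, neutralised with KOH, and analysed by RP-HPLC (90% 100 mM TEAA pH 7/10% CH3CN). Degradation from the monophosphate peak after subtracting the acid-only control.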

[11] = Neuroprotective activity against Fe2+-induced oxidative damage in rat primary cortical neurons assessed as cell viability after 24 hrs by MTT assay; format: functional, cell-based; settings: Cerebral cortex neuron
Procedure, shortened: (§4)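 Rat (1-day-old) cortical neurons were grown serum-free in DMEM/F12 with B-27 on poly-ornithine, treated with Ara-C and cultured 5 d. Cells were pretreated with nucleotide (0.01–25 µM), then exposed to FeSO4 3 µM final for 24 h. MTT 1 mg/mL was added for 2 h at 37 °C, formazan dissolved in DMSO, A550 read. Viability given as % of vehicle control; three independent experiments in triplicate.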

NTERA2 = test: Antioxidant activity in human NTERA2 cells assessed as inhibition of Fe2+-induced reactive oxygen species formation at 0.01 to 25 uM after 1 hr by DCFH-DA dye-based fluorometric analysis in presence of P2Y1R antagonist MRS2179; format: functional, cell-based
Procedure, shortened: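 Ntera-2 cells (DMEM, seeded 24 h) were preincubated 20 min with 40 µM P2Y1 antagonist MRS2179. They were then loaded with DCFH-DA and treated with compound at 0.01–25 µM, with oxidation started by FeSO4 (final 0.16 µM). DCF fluorescence 485/530 nm, 1 h at 37 °C. Three independent experiments in triplicate.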

PC-12 [12] = test: Antioxidant activity in rat PC12 cells assessed as inhibition of Fe2+-induced reactive oxygen species formation at 0.01 to 25 uM after 1 hr by DCFH-DA dye-based fluorometric analysis in presence of P2Y12R antagonist 2-MeS-AMP; format: functional, cell-based
Procedure, shortened: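 PC12 cells (DMEM, seeded 24 h) were preincubated 20 min with 50 µM P2Y12 antagonist 2-MeS-AMP. They were then loaded with DCFH-DA, given test compound at 0.01–25 µM, and oxidised with FeSO4 (final 0.16 µM). DCF fluorescence 485/530 nm over 1 h at 37 °C. ROS inhibition compared with no-antagonist control; three independent experiments in triplicate.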

Cerebral cortex neuron [13] = test: Neuroprotective activity against Fe2+-induced morphological changes in rat primary cortical neurons at 0.2 to 100 uM after 24 hrs by light microscopic analysis; format: functional, cell-based
Procedure, shortened: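 Primary rat cortical neurons were exposed to 3 µM FeSO4 for 24 h, with compound at 0.2, 5 and 100 µM. Morphology (cell number, extensions, cytoskeleton) was examined by light microscopy at 100×.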

[14] = target: T3, Ectonucleotide pyrophosphatase/phosphodiesterase family member 1 (Homo sapiens, UniProt P22413); test: as §2; format: ADME; settings: 2 h, 4000 µM
T3 sequence (P22413 whole entry): T2 sequence (P22413 whole entry)
Procedure, shortened: as §3

Cerebral cortex neuron [15] = test: Neuroprotective activity against Fe2+-induced oxidative damage in rat primary cortical neurons assessed as cell viability at 0.01 to 25 uM after 24 hrs by MTT assay; format: functional, cell-based
Procedure, shortened: as §4

Compound | IC50 (PC-12 [1]) [µM] | EC50 (P2Y purinoceptor 11) [µM] | IC50 [2] [µM] | EC50 (P2Y purinoceptor 1) [µM] | IC50 [4] [µM] | further results
Nc1ncnc2c1ncn2[C@@H]1O[C@H](COP(=O)(O)OP(=O)(O)S)[C@@H](O)[C@H]1O (stereo not given in full) | 20 | 32.7 | 15 | 1.27 | 19 | IC50 [3]: 85 µM
CSc1nc(N)c2ncn([C@@H]3O[C@H](COP(=O)(O)OP(=O)(O)S)[C@@H](O)[C@H]3O)c2n1 (stereo not given in full) | 12 | 0.9 | 15 | 0.037 | 21 | –
Nc1nc(Cl)nc2c1ncn2[C@@H]1O[C@H](COP(=O)(O)OP(=O)(O)S)[C@@H](O)[C@H]1O (stereo not given in full) | 5 | 1 | 13 | 0.09 | 21 | –
Nc1ncnc2c1ncn2[C@@H]1O[C@H](COP(=O)(S)OP(=O)(O)O)[C@@H](O)[C@H]1O (stereo in doubt; 6A) | 38 | 4.5 | 20 | 0.08 | 31 | half-life [5]: 14.5 h; half-life [6]: 14.5 h
Nc1ncnc2c1ncn2[C@@H]1O[C@H](COP(=O)(S)OP(=O)(O)O)[C@@H](O)[C@H]1O (stereo in doubt; 6B) | – | 8.7 | 22 | 0.13 | 36 | IC50 (PC-12 [7]): 39 µM
CSc1nc(N)c2ncn([C@@H]3O[C@H](COP(=O)(S)OP(=O)(O)O)[C@@H](O)[C@H]3O)c2n1 (stereo in doubt; 7A) [listing 1 of 2 here] | – | 3.2 | 12.5 | 0.0026 | 37 | IC50 (PC-12 [7]): 0.08 µM; half-life [5]: 15 h; inhibition (INH) [8]: 50%; half-life [6]: 15 h; inhibition at 0.2 µM [9]: 50%; metabolised at 2 h, 4000 µM [10]: 36.6%; EC50 [11]: 0.04 µM
CSc1nc(N)c2ncn([C@@H]3O[C@H](COP(=O)(S)OP(=O)(O)O)[C@@H](O)[C@H]3O)c2n1 (stereo in doubt; 7A) [listing 2 of 2 here] | – | – | – | – | – | inhibition (NTERA2): inactive; inhibition (PC-12 [12]): inactive; Activity (Cerebral cortex neuron [13]): Active
CSc1nc(N)c2ncn([C@@H]3O[C@H](COP(=O)(S)OP(=O)(O)O)[C@@H](O)[C@H]3O)c2n1 (stereo in doubt; 7B) [listing 1 of 2 here] | – | 1 | 12 | 0.017 | 38 | IC50 (PC-12 [7]): 0.6 µM; Drug metabolism [14]: 23.7%
CSc1nc(N)c2ncn([C@@H]3O[C@H](COP(=O)(S)OP(=O)(O)O)[C@@H](O)[C@H]3O)c2n1 (stereo in doubt; 7B) [listing 2 of 2 here] | – | – | – | – | – | Activity (Cerebral cortex neuron [15]): Active
Nc1nc(Cl)nc2c1ncn2[C@@H]1O[C@H](COP(=O)(S)OP(=O)(O)O)[C@@H](O)[C@H]1O (stereo in doubt; 8A) | 0.2 | 1.4 | 11 | 0.03 | 36 | –
Nc1nc(Cl)nc2c1ncn2[C@@H]1O[C@H](COP(=O)(S)OP(=O)(O)O)[C@@H](O)[C@H]1O (stereo in doubt; 8B) | – | 0.5 | 12 | 1.5 | 39 | IC50 (PC-12 [7]): 0.11 µM
Nc1nc(Cl)nc2c1ncn2[C@@H]1O[C@H](COP(=O)(S)OP(=O)(O)OP(=O)(O)O)[C@@H](O)[C@H]1O (stereo in doubt; 9A) | 106 | 9.1 | 25 | 0.73 | 37 | –
Nc1nc(Cl)nc2c1ncn2[C@@H]1O[C@H](COP(=O)(S)OP(=O)(O)OP(=O)(O)O)[C@@H](O)[C@H]1O (stereo in doubt; 9B) | – | 1.1 | 24 | 0.88 | 27 | IC50 (PC-12 [7]): 100 µM
Nc1ncnc2c1ncn2[C@@H]1O[C@H](COP(=O)(O)OP(=O)(O)OP(=O)(O)O)[C@@H](O)[C@H]1O [ADENOSINE TRIPHOSPHATE] | – | – | 60 | – | – | –
O=C(O)CC(O)(CC(=O)O)C(=O)O [CITRIC ACID] | – | – | – | – | – | IC50 [3]: 300 µM
O=C(O)CN(CCN(CC(=O)O)CC(=O)O)CC(=O)O [EDETIC ACID] | – | – | – | – | 54 | –
O=C(O)CN(CCN(CC(=O)O)CC(=O)O)CCN(CC(=O)O)CC(=O)O [PENTETIC ACID] | – | – | – | – | – | IC50 [3]: 90 µM
Cc1c(C)c2c(c(C)c1O)CCC(C)(C(=O)O)O2 (stereo not given) [TROLOX] | – | – | 18 | – | – | IC50 [3]: 150 µM
